Source: ChEMBL document CHEMBL1821569, “Synthesis of novel 1,2,5-trisubstituted benzimidazoles as potential antitumor agents” (2011)

Tests used:
Type in all cases: functional
[1] = test system: CAKI-1; assay: Antitumor activity against human Caki1 cells after 48 hrs by SRB assay; conditions: CAKI-1, 48 h
In short: (§1)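 NCI 60-cell-line secondary screen. Cells were exposed continuously to drug for 48 h at five concentration levels (100, 10, 1.0, 0.1 and 0.01). Growth was estimated by sulforhodamine B protein staining. GI50 is the concentration giving a 50% reduction in net protein increase versus untreated control cells over the incubation. TGI (total growth inhibition) and LC50 (50% cell kill) were also derived.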

[2] = test system: HT-29; assay: Antitumor activity against human HT-29 cells after 48 hrs by SRB assay; conditions: HT-29, 48 h; in short: as §1
[3] = test system: MOLT-4; assay: Antitumor activity against human MOLT4 cells after 48 hrs by SRB assay; conditions: MOLT-4, 48 h; in short: as §1
[4] = test system: MDA-MB-231; assay: Antitumor activity against human MDA-MB-231 cells after 48 hrs by SRB assay; conditions: MDA-MB-231, 48 h; in short: as §1
[5] = test system: HCT-116; assay: Antitumor activity against human HCT116 cells after 48 hrs by SRB assay; conditions: HCT-116, 48 h; in short: as §1
[6] = test system: A498; assay: Antitumor activity against human A498 cells after 48 hrs by SRB assay; conditions: A498, 48 h; in short: as §1
[7] = test system: ACHN; assay: Antitumor activity against human ACHN cells after 48 hrs by SRB assay; in short: as §1
[8] = test system: OVCAR-4; assay: Antitumor activity against human OVCAR4 cells after 48 hrs by SRB assay; conditions: OVCAR-4, 48 h; in short: as §1
[9] = test system: SF-539; assay: Antitumor activity against human SF539 cells after 48 hrs by SRB assay; conditions: SF-539, 48 h; in short: as §1
[10] = test system: HL-60(TB); assay: Antitumor activity against human HL-60(TB) cells after 48 hrs by SRB assay; conditions: HL-60, 48 h
In short: (§2)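 NCI 60-cell-line secondary screen: continuous drug exposure for 48 h at five concentration levels (100, 10, 1.0, 0.1 and 0.01). Cell growth was estimated by sulforhodamine B (SRB) protein staining. GI50 is the concentration giving a 50% reduction in net protein increase relative to untreated control cells during the incubation. TGI and LC50 were derived from the same data.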

[11] = test system: DU-145; assay: Antitumor activity against human DU145 cells after 48 hrs by SRB assay; conditions: DU-145, 48 h; in short: as §1
[12] = test system: UACC-257; assay: Antitumor activity against human UACC257 cells after 48 hrs by SRB assay; conditions: UACC-257, 48 h
In short: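 NCI 60-cell-line secondary screen. Continuous 48 h exposure at five concentration levels. Cell growth estimated by sulforhodamine B protein staining. GI50 taken as the concentration giving 50% reduction in net protein increase relative to untreated control cells over the incubation. TGI (total growth inhibition) and LC50 (50% cell kill) were also derived.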

[13] = test system: EKVX; assay: Antitumor activity against human EKVX cells after 48 hrs by SRB assay; in short: as §1
[14] = test system: HCC 2998; assay: Antitumor activity against human HCC2998 cells after 48 hrs by SRB assay; conditions: HCC 2998, 48 h, read-out: LC50 (the source's name); in short: as §2
[15] = test system: 786-0; assay: Antitumor activity against human 786-0 cells after 48 hrs by SRB assay; conditions: 786-0, 48 h; in short: as §1
[16] = test system: OVCAR-8; assay: Antitumor activity against human OVCAR8 cells after 48 hrs by SRB assay; conditions: OVCAR-8, 48 h; in short: as §1
[17] = test system: M14; assay: Antitumor activity against human M14 cells after 48 hrs by SRB assay; conditions: M14, 48 h; in short: as §1
[18] = test system: NCI-H460; assay: Antitumor activity against human NCI-H460 cells after 48 hrs by SRB assay; conditions: NCI-H460, 48 h; in short: as §1
[19] = test system: IGROV-1; assay: Antitumor activity against human IGROV1 cells after 48 hrs by SRB assay; conditions: IGROV-1, 48 h; in short: as §1
[20] = test system: SF-268; assay: Antitumor activity against human SF268 cells after 48 hrs by SRB assay; conditions: SF-268, 48 h; in short: as §1
[21] = test system: BT-549; assay: Antitumor activity against human BT549 cells after 48 hrs by SRB assay; conditions: BT-549, 48 h; in short: as §1
[22] = Antitumor activity against human Hs 578T cells after 48 hrs by SRB assay; in short: as §1
[23] = test system: NCI-H522; assay: Antitumor activity against human NCI-H522 cells after 48 hrs by SRB assay; conditions: NCI-H522, 48 h; in short: as §1
[24] = test system: A549; assay: Antitumor activity against human A549 cells after 48 hrs by SRB assay; conditions: A549, 48 h; in short: as §1
[25] = test system: SNB-19; assay: Antitumor activity against human SNB19 cells after 48 hrs by SRB assay; conditions: SNB-19, 48 h; in short: as §1
[26] = test system: Malme-3M; assay: Antitumor activity against human MALME-3M cells after 48 hrs by SRB assay; in short: as §1
[27] = test system: NCI-H23; assay: Antitumor activity against human NCI-H23 cells after 48 hrs by SRB assay; conditions: NCI-H23, 48 h; in short: as §1
[28] = test system: SNB-75; assay: Antitumor activity against human SNB75 cells after 48 hrs by SRB assay; conditions: SNB-75, 48 h; in short: as §1
[29] = read-out: LC50 (the source's name)

COC(=O)c1ccc2c(c1)nc(-c1cc3ccccc3[nH]c1=O)n2-c1cc(C(C)(C)C)[nH]n1
GI50 [1]: 0.476 µM | TGI [1]: 90.5 µM | CC50 [1, 29]: > 100 µM | GI50 [2]: 1.34 µM | LC50 (50% cell kill) [2]: > 100 µM | TGI [2]: > 100 µM | GI50 [3]: 0.445 µM | LC50 (50% net cell kill) [3]: > 100 µM | TGI [3]: > 100 µM | GI50 [4]: 4.13 µM | TGI [4]: > 100 µM | CC50 [4, 29]: > 100 µM | GI50 [5]: 1.74 µM | LC50 [5]: > 100 µM | TGI [5]: > 100 µM | GI50 [6]: 13.6 µM | TGI [6]: 76.9 µM | CC50 [6, 29]: > 100 µM | GI50 [7]: > 100 µM | TGI [7]: > 100 µM | CC50 [7, 29]: > 100 µM | TGI [8]: > 100 µM | CC50 [8, 29]: > 100 µM | GI50 [9]: 4.12 µM | TGI [9]: > 100 µM | CC50 [9, 29]: > 100 µM | GI50 [10]: 0.322 µM | LC50 [10]: > 100 µM | GI50 [11]: 2.37 µM | TGI [11]: > 100 µM | CC50 [11, 29]: > 100 µM | TGI [12]: > 100 µM | CC50 [12, 29]: > 100 µM | GI50 [13]: 5.8 µM | LC50 (50% cell kill) [13]: > 100 µM | TGI [13]: > 100 µM | CC50 [14]: > 100 µM | GI50 [15]: 5.81 µM | TGI [15]: > 100 µM | CC50 [15, 29]: > 100 µM | GI50 [16]: 1.79 µM | TGI [16]: > 100 µM | CC50 [16, 29]: > 100 µM | TGI [17]: > 100 µM | CC50 [17, 29]: > 100 µM | GI50 [18]: 0.63 µM | TGI [18]: > 100 µM | CC50 [18, 29]: > 100 µM | GI50 [19]: 0.965 µM | TGI [19]: > 100 µM | CC50 [19, 29]: > 100 µM | GI50 [20]: 2.13 µM | TGI [20]: 91.9 µM | CC50 [20, 29]: > 100 µM | GI50 [21]: 4.88 µM | TGI [21]: 66.2 µM | CC50 [21, 29]: > 100 µM | GI50 [22]: 0.619 µM | TGI [22]: 34.1 µM | CC50 [22, 29]: > 100 µM | GI50 [23]: 0.928 µM | LC50 (50% cell kill) [23]: > 100 µM | TGI [23]: > 100 µM | GI50 [24]: > 100 µM | TGI [24]: > 100 µM | CC50 [24, 29]: > 100 µM | GI50 [25]: 7.59 µM | TGI [25]: > 100 µM | CC50 [25, 29]: > 100 µM | GI50 [26]: 2.63 µM | TGI [26]: > 100 µM | CC50 [26, 29]: > 100 µM | GI50 [27]: 2.78 µM | LC50 (50% cell kill) [27]: > 100 µM | TGI [27]: > 100 µM | GI50 [28]: 5.42 µM | TGI [28]: 41.5 µM | CC50 [28, 29]: > 100 µM
